Entries after “also recorded” stand apart in the source; their conditions may differ.
Key:
[1] = target: Runt domain - CBFβ interaction (Homo sapiens, UniProt Q01196); assay: FRET assay of Cerulean-Runt domain and Venus-CBFβ binding
Outline: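 Purified Cerulean-Runt domain and Venus-CBFβ fusion proteins were used in a competition FRET format. Test compounds displace CBFβ binding to the Runt domain. Initial screening of compounds was at 200 µM.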

[2] = tested on: t(8;21) positive human AML samples; assay: CFU-C assay, primary human t; assay type: cell-based; details: five samples, methylcellulose, colonies counted 14 days after plating
Outline: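 Primary AML specimens (pheresis or bone marrow mononuclear cells) were plated in methylcellulose with various test compound concentrations. Colonies were scored 14 days after plating. Triplicate cultures per concentration, two experiments. Significance versus DMSO by one-way ANOVA with Dunnett's multiple-comparison test.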

720 T-ALL cells = assay: qPCR gene expression in 720 T-ALL cells; assay type: cell-based, mouse; details: 720 T-ALL cells treated for 16 hours
Outline: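 720 T-ALL cells were exposed to test compound for 16 h and transcript levels quantified by qPCR relative to DMSO-treated cells. Triplicate means ± SD, two experiments. One-way ANOVA with Dunnett's comparison against DMSO.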

Kasumi-1 cells [3] = assay: MTT cell viability assay, Kasumi-1; assay type: cell-based, human; details: 48 hours in culture
Outline: (§1)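 Leukemia cell lines were treated with test compound, with DMSO vehicle and staurosporine positive-control arms, and viability was read by MTT. Mean of triplicates ± SD, two independent experiments. One-way ANOVA excluding staurosporine, then Dunnett's test against DMSO-treated cells (P ≤ 0.05).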

8946 T-ALL cell line = assay: MTT cell viability assay, 8946; assay type: cell-based, murine; details: 48 hours
Outline: as §1

Kasumi-1 cells [4] = assay: DAPI flow cytometry of dead/live Kasumi-1 cells; assay type: cell-based, human; details: 48 hours in culture
[5] = tested on: hematopoietic stem and progenitor cell (HSPC) formation in zebrafish embryos; assay: HSPC formation in zebrafish embryos; assay type: in vivo
[6] = tested on: AML1-ETO9a + NRas^G12D AML cells; assay: CFU-C assay, murine AML1-ETO9a + NRasG12D AML cells; assay type: cell-based, mouse; details: methylcellulose, colonies counted 7 days after plating
Outline: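 Leukemic cells came from a secondary recipient of spleen cells. The primary recipient had received fetal liver cells transduced with AML1-ETO9a and NRasG12D retroviruses. 20,000 cells were plated in methylcellulose with various test compound concentrations (DMSO final 0.2%). Colonies were counted at day 7. Triplicates per concentration, two experiments, SD. One-way ANOVA with Dunnett's test versus DMSO.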

720 T-ALL cell line = assay: MTT cell viability assay, 720 T-ALL; assay type: cell-based, mouse; details: 48 hours
Outline: as §1

[7] = tested on: normal bone marrow mononuclear cells (BM-MNCs); assay: CFU-C assay, normal human bone marrow mononuclear cells; assay type: cell-based; details: methylcellulose, colonies counted 14 days after plating
[8] = tested on: normal mouse bone marrow cells; assay: CFU-C assay, normal mouse bone marrow cells; assay type: cell-based; details: methylcellulose, colonies counted 7 days after plating
Cerulean-Runt domain = assay: Saturation transfer difference; assay type: binding; details: STD NMR
Jurkat = assay: MTT cell viability assay, Jurkat; assay type: cell-based, human; details: 48 hours
Outline: as §1

CBFβ-Runx = details: ref [44]; cited from earlier work

Chain of Runt domain - CBFβ interaction (Q01196 50-178 limits assumed): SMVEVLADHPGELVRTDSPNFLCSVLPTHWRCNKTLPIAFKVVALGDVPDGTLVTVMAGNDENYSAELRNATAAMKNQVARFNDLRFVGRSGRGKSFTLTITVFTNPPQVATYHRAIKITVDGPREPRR

## Sc1nnc(-c2ccccc2)s1 [4b, 5-phenyl-1,3,4-thiadiazole-2(3H)-thione]
[1]
  IC50: 11 ± 1.3 µM

## CSc1nnc(-c2ccccc2F)s1 [6a, 2-(2-fluorophenyl)-5-(methylthio)-1,3,4-thiadiazole]
[1]; Cerulean-Runt domain and Venus-CBFβ at 100 nM
  activity in the FRET assay: complete loss of activity

## S=c1[nH]nc(-c2ccc(-c3cccc(Cl)c3)o2)s1 [AI-8–45]
[2]
  colony numbers of t(8;21) positive human AML samples: significantly reduced the colony numbers
720 T-ALL cells
  expression of Deptor, Cdkn1a, Dhcr24, Cebpa, Csf1r (qPCR): affected
Kasumi-1 cells [3]
  growth of Kasumi-1 cells (MTT): significantly reduced the growth; also recorded: inhibit proliferation
8946 T-ALL cell line
  growth of 8946 T-ALL cells (MTT): significantly reduced the growth; also recorded: inhibit proliferation
Kasumi-1 cells [4]
  percentage of DAPI-positive dead cells: statistically significant and dose-dependent increase
[5]; Tg(kdrl:dsred;cmyb:egfp) embryos, 2.5 µM, 12 to 36 hpf, flow cytometry
  Flk1:dsRed+Myb:Gfp+ HSPCs in the VDA at 36 hpf: decreased
[5]; Tg(−6.0itga2b:egfp) embryos, treated 18 to 48 hpf, compared to AI-7–54 treated controls
  number of CD41:Gfp+ HSPCs in the CHT at 48 hpf: decreased
[6]
  colony formation of AML1-ETO9a + NRasG12D AML cells: significantly reduced colony formation
720 T-ALL cell line
  growth of 720 T-ALL cells (MTT): significantly reduced the growth; also recorded: inhibit proliferation
[7]
  colony numbers of normal bone marrow mononuclear cells: but not that of normal bone marrow mononuclear cells
[8]
  colony formation by normal mouse bone marrow cells: Neither AI-8–45 nor AI-9–54 had any effect
Cerulean-Runt domain
  saturation transfer effect / binding to Runt domain: in close contact with the protein
Jurkat
  growth of Jurkat cells (MTT): significantly reduced the growth; also recorded: inhibit proliferation

## O=C1CN=C(c2ccc[nH]2)c2cc(Cl)ccc2N1 [Ro5-3335]
CBFβ-Runx
  inhibitor of CBFβ-Runx: inhibitor of CBFβ-Runx

Source: paper PMC6005736 (Leukemia & lymphoma, 2017)
